Laboratory results taken from ChEMBL document CHEMBL1128588, “Synthesis and cytotoxicity of water-soluble ambrosin prodrug candidates” (1995).

Key:
Assay type in all cases: functional
Conditions in all cases: Homo sapiens
NCI-H522 = test: The compound was evaluated for cytotoxicity against lung cancer cell line NCI-H522
Outline: (§1)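 Tested within a panel of about 51 human cancer cell lines covering leukemia, non-small-cell lung and other tumour types. The value reported is GI50, the concentration giving 50% growth inhibition.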

SN12C = test: The compound was evaluated for cytotoxicity against renal cancer cell line SN12C; outline: as §1
LOX IMVI = test: The compound was evaluated for cytotoxicity against melanoma cell line LOX-IMVI; outline: as §1
HCT-116 = test: The compound was evaluated for cytotoxicity against colon cancer cell line HCT116; outline: as §1
OVCAR-5 = test: The compound was evaluated for cytotoxicity against ovarian cancer cell line OVCAR-5; outline: as §1
SF-539 = test: The compound was evaluated for cytotoxicity against CNS cancer cell line CNS SF-539; outline: as §1
PC-3 = test: The compound was evaluated for cytotoxicity against prostate cancer cell line PC-3; outline: as §1
MCF7 = test: The compound was evaluated for cytotoxicity against breast cancer cell line MCF-7; outline: as §1

With C=C1C(=O)O[C@@H]2[C@H]1CC[C@H](C)[C@@H]1C=CC(=O)[C@@]21C [AMBROSIN] the GI50 (NCI-H522) was 1 µM, the GI50 (SN12C) was 3.4 µM and the GI50 (LOX IMVI) was 2.2 µM. It also gave a GI50 (HCT-116) of 1.8 µM, a GI50 (OVCAR-5) of 4.9 µM and a GI50 (SF-539) of 2.9 µM. For the same compound, the GI50 (PC-3) was 4.5 µM and the GI50 (MCF7) was 3.9 µM.

With C[C@H]1CC[C@H]2C(CN3CCCCC3)C(=O)O[C@H]2[C@]2(C)C(=O)CC(N3CCCCC3)[C@@H]12 (some centres undefined) the GI50 (NCI-H522) was 1.1 µM, the GI50 (SN12C) was 8.1 µM and the GI50 (LOX IMVI) was 3.6 µM. It also gave a GI50 (HCT-116) of 1.8 µM, a GI50 (OVCAR-5) of 22 µM and a GI50 (SF-539) of 5.4 µM. It also gave a GI50 (PC-3) of 8.5 µM and a GI50 (MCF7) of 4.7 µM.

Compound C[C@H]1CC[C@H]2C(CN3CCCC3)C(=O)O[C@H]2[C@]2(C)C(=O)CC(N3CCCC3)[C@@H]12 (some centres undefined) has a GI50 (NCI-H522) of 1.8 µM, a GI50 (SN12C) of 11 µM and a GI50 (LOX IMVI) of 3.3 µM. It also gave a GI50 (HCT-116) of 3.8 µM, a GI50 (OVCAR-5) of 6.3 µM and a GI50 (SF-539) of 9.1 µM. It also gave a GI50 (PC-3) of 20 µM and a GI50 (MCF7) of 4.2 µM.
